Test results: ChEMBL document CHEMBL3808334, “Synthesis and in vitro evaluation of novel triazine analogues as anticancer agents and their interaction studies with bovine serum albumin” (Eur J Med Chem, 2016)

Columns and labels:
Format in all cases: functional
[1] = Growth inhibition of human DU145 cells assessed as cell growth at 10^-5 M incubated for 48 hrs by sulforhodamine B assay; conditions: DU-145, 48 h, read-out: Activity
Outline: (§1)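 Cells seeded at 5,000–40,000/well according to doubling time and preincubated 24 h at 37 °C, 5% CO2. Time-zero plates were TCA-fixed. DMSO concentrate was diluted in medium with 50 µg/ml gentamicin to give five concentrations (10-fold or ½ log steps), then exposed 48 h. Cells were TCA-fixed, stained with 0.4% SRB and read at 515 nm. Percent growth was taken against time-zero and control; GI50, TGI and LC50 derived.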

A549 = experiment: Growth inhibition of human A549/ATCC cells assessed as cell growth at 10^-6 M incubated for 48 hrs by sulforhodamine B assay; conditions: A549, 48 h, read-out: Activity
Outline: (§2)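 Five-dose assay: five concentrations from 10-fold or ½-log serial dilutions. Cells are plated at 5,000–40,000 per well according to doubling time, grown 24 h, then exposed 48 h at 37 °C, 5% CO₂. Fixed with cold 50% TCA (final addition) for 60 min at 4 °C and stained with 0.4% SRB in 1% acetic acid. Bound dye is solubilized in 10 mM Tris base and read at 515 nm. GI₅₀ is where [(Ti−Tz)/(C−Tz)]×100 = 50, with a time-zero plate as Tz.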

[2] = Growth inhibition of human SNB19 cells assessed as cell growth at 10^-6 M incubated for 48 hrs by sulforhodamine B assay; conditions: SNB-19, 48 h, read-out: Activity
[3] = Growth inhibition of human RPMI8226 cells assessed as cell growth at 10 uM incubated for 48 hrs by sulforhodamine B assay; conditions: RPMI-8226, 48 h, read-out: Activity
[4] = Growth inhibition of human DU145 cells assessed as cell growth at 10^-7 M incubated for 48 hrs by sulforhodamine B assay; conditions: DU-145, 48 h, read-out: Activity; outline: as §1
[5] = Growth inhibition of human CNS cancer cells incubated for 48 hrs by sulforhodamine B assay; conditions: Cancer cell lines; for CC50: read-out: LC50 (the source's name); outline: as §2
[6] = Growth inhibition of human COLO205 cells assessed as cell growth at 10^-8 M incubated for 48 hrs by sulforhodamine B assay; conditions: COLO 205, 48 h, read-out: Activity; outline: as §1
[7] = Growth inhibition of human RXF393 cells assessed as cell growth at 10^-8 M incubated for 48 hrs by sulforhodamine B assay; conditions: RXF 393, 48 h, read-out: Activity
MDA-MB-231 = experiment: Growth inhibition of human MDA-MB-231 cells assessed as cell growth at 10^-8 M incubated for 48 hrs by sulforhodamine B assay; conditions: MDA-MB-231, 48 h, read-out: Activity
[8] = Growth inhibition of human PC3 cells incubated for 48 hrs by sulforhodamine B assay; conditions: PC-3, 48 h
Outline: (§3)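 Cells were plated at 5,000–40,000 per well according to doubling time and preincubated 24 h at 37 °C in 5% CO2; time-zero plates were then TCA-fixed. Five concentrations (10-fold or ½-log dilutions, DMSO stock) were incubated 48 h. Cells were TCA-fixed, stained with 0.4% SRB and read at 515 nm. GI50 was taken where [(Ti−Tz)/(C−Tz)]×100 = 50.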

Malme-3M = experiment: Growth inhibition of human MALME-3M cells assessed as cell growth at 10^-5 M incubated for 48 hrs by sulforhodamine B assay; conditions: read-out: Activity
[9] = Growth inhibition of human non-small cell lung cancer cells incubated for 48 hrs by sulforhodamine B assay; conditions: Cancer cell lines; for CC50: read-out: LC50 (the source's name)
[10] = Growth inhibition of human HCC2998 cells assessed as cell growth at 10^-8 M incubated for 48 hrs by sulforhodamine B assay; conditions: HCC 2998, 48 h, read-out: Activity; outline: as §1
[11] = Growth inhibition of human renal cancer cells incubated for 48 hrs by sulforhodamine B assay; conditions: Cancer cell lines; for CC50: read-out: LC50 (the source's name)
K562 = experiment: Growth inhibition of human K562 cells assessed as cell growth at 10^-6 M incubated for 48 hrs by sulforhodamine B assay; conditions: K562, 48 h, read-out: Activity
[12] = Growth inhibition of human leukemia cells incubated for 48 hrs by sulforhodamine B assay; conditions: Leukemia cell; for CC50: read-out: LC50 (the source's name)
[13] = Growth inhibition of human SNB19 cells incubated for 48 hrs by sulforhodamine B assay; conditions: SNB-19, 48 h; outline: as §3
[14] = Growth inhibition of human melanoma cells incubated for 48 hrs by sulforhodamine B assay; conditions: Melanoma cell; for CC50: read-out: LC50 (the source's name)
NCI/ADR-RES = experiment: Growth inhibition of human NCI/ADR-RES cells assessed as cell growth at 10^-6 M incubated for 48 hrs by sulforhodamine B assay; conditions: read-out: Activity
[15] = Growth inhibition of human SNB75 cells assessed as cell growth at 10^-6 M incubated for 48 hrs by sulforhodamine B assay; conditions: SNB-75, 48 h, read-out: Activity
A498 = experiment: Growth inhibition of human A498 cells assessed as cell growth at 10^-6 M incubated for 48 hrs by sulforhodamine B assay; conditions: A498, 48 h, read-out: Activity; outline: as §2
[16] = Growth inhibition of human DU145 cells incubated for 48 hrs by sulforhodamine B assay; conditions: DU-145, 48 h; for CC50: read-out: pLC50 (the source's name) (converted); outline: as §1
KM12 = experiment: Growth inhibition of human KM12 cells assessed as cell growth at 10^-6 M incubated for 48 hrs by sulforhodamine B assay; conditions: KM12, 48 h, read-out: Activity
EKVX = experiment: Growth inhibition of human EKVX cells assessed as cell growth at 10^-7 M incubated for 48 hrs by sulforhodamine B assay; conditions: read-out: Activity; outline: as §1
SN12C = experiment: Growth inhibition of human SN12C cells assessed as cell growth at 10 uM incubated for 48 hrs by sulforhodamine B assay; conditions: read-out: Activity
[17] = Growth inhibition of human SF268 cells assessed as cell growth at 10^-6 M incubated for 48 hrs by sulforhodamine B assay; conditions: SF-268, 48 h, read-out: Activity
[18] = read-out: LC50 (the source's name)
[19] = read-out: pLC50 (the source's name) (converted)

For `Clc1ccc(-c2nc(Nc3ccc(-c4nc5ccccc5[nH]4)cc3)nc(N3CCOCC3)n2)cc1`, which growth at 10 µM [1] is on record?
The growth at 10 µM was -93%.

And the growth at 1 µM (A549)?
The growth at 1 µM was 40%.

What about the growth at 1 µM [2] of the same compound?
The growth at 1 µM was 17%.

And the growth at 10 µM [3]?
Its growth at 10 µM is -73.4%.

What about the growth at 0.1 µM [4] of the same compound?
Its growth at 0.1 µM is 96%.

And the GI50 [5]?
The GI50 was 0.77 µM.

And the TGI [5]?
Its TGI is 1.92 µM.

And the CC50 [5]?
The CC50 was > 100 µM.

And the growth at 0.01 µM [6]?
The growth at 0.01 µM was 95%.

What about the growth at 0.01 µM [7] of the same compound?
Its growth at 0.01 µM is 100%.

What about the growth at 0.01 µM (MDA-MB-231) of the same compound?
Its growth at 0.01 µM is 93%.

What about the GI50 ([8]; read-out: GI50) of the same compound?
The GI50 was 0.376 µM.

And the TGI ([8]; read-out: TGI)?
Its TGI is 1.33 µM.

What about the GI50 ([8]; read-out: pGI50 (converted)) of the same compound?
Its GI50 is 0.38 µM.

What about the TGI ([8]; read-out: pTGI (converted)) of the same compound?
Its TGI is 1.32 µM.

And the growth at 10 µM (Malme-3M)?
Its growth at 10 µM is -78%.

And the GI50 [9]?
Its GI50 is 1.15 µM.

What about the TGI [9] of the same compound?
Its TGI is 2.59 µM.

And the CC50 [9]?
The CC50 was 5.58 µM.

What about the growth at 0.01 µM [10] of the same compound?
The growth at 0.01 µM was 94%.

What about the GI50 [11] of the same compound?
The GI50 was 1.11 µM.

And the TGI [11]?
Its TGI is 2.25 µM.

And the CC50 [11]?
Its CC50 is 5.6 µM.

What about the growth at 1 µM (K562) of the same compound?
The growth at 1 µM was -63%.

And the GI50 [12]?
The GI50 was 0.19 µM.

And the TGI [12]?
Its TGI is 0.58 µM.

What about the CC50 [12] of the same compound?
Its CC50 is > 100 µM.

And the GI50 ([13]; read-out: GI50)?
The GI50 was 0.379 µM.

And the GI50 ([13]; read-out: pGI50 (converted))?
The GI50 was 0.38 µM.

And the GI50 [14]?
The GI50 was 1.07 µM.

What about the TGI [14] of the same compound?
The TGI was 2.48 µM.

What about the CC50 [14] of the same compound?
The CC50 was 5.79 µM.

And the growth at 1 µM (NCI/ADR-RES)?
The growth at 1 µM was 37%.

What about the growth at 1 µM [15] of the same compound?
The growth at 1 µM was 95%.

What about the growth at 1 µM (A498) of the same compound?
Its growth at 1 µM is 89%.

And the LC50 (50% net cell kill) [16]?
The LC50 (50% net cell kill) was 4.33 µM.

What about the GI50 ([16]; read-out: GI50) of the same compound?
The GI50 was 0.452 µM.

What about the TGI ([16]; read-out: TGI) of the same compound?
Its TGI is 1.64 µM.

What about the GI50 ([16]; read-out: pGI50 (converted)) of the same compound?
Its GI50 is 0.447 µM.

And the CC50 [16]?
Its CC50 is 4.37 µM.

What about the TGI ([16]; read-out: pTGI (converted)) of the same compound?
Its TGI is 1.66 µM.

And the growth at 1 µM (KM12)?
The growth at 1 µM was 14%.

And the growth at 0.1 µM (EKVX)?
The growth at 0.1 µM was 87%.

And the growth at 10 µM (SN12C)?
The growth at 10 µM was -79.5%.

What about the growth at 1 µM [17] of the same compound?
The growth at 1 µM was 3%.

Which results are given for `c1ccc2[nH]c(-c3ccc(Nc4nc(N5CCCCC5)nc(N5CCOCC5)n4)cc3)nc2c1`?
growth at 10 µM [1]: 23%; growth at 1 µM (A549): 101%; growth at 1 µM [2]: 99%; growth at 10 µM [3]: 2.47%; growth at 0.1 µM [4]: 104%; GI50 [5]: 2.54 µM; TGI [5]: 23.2 µM; CC50 [5]: 46.6 µM; growth at 0.01 µM [6]: 99%; growth at 0.01 µM [7]: 96%; growth at 0.01 µM (MDA-MB-231): 99%; GI50 ([8]; read-out: GI50): 3.05 µM; CC50 [8, 18]: > 100 µM; TGI ([8]; read-out: TGI): 9.13 µM; GI50 ([8]; read-out: pGI50 (converted)): 3.02 µM; CC50 [8, 19]: > 100 µM; TGI ([8]; read-out: pTGI (converted)): 9.12 µM; growth at 10 µM (Malme-3M): -80%; GI50 [9]: 2.85 µM; TGI [9]: 9.66 µM; CC50 [9]: 9.54 µM; growth at 0.01 µM [10]: 98%; GI50 [11]: 2.46 µM; TGI [11]: 11.8 µM; CC50 [11]: 8.29 µM; growth at 1 µM (K562): 109%; GI50 [12]: 2.37 µM; TGI [12]: 6.5 µM; CC50 [12]: > 100 µM; GI50 ([13]; read-out: GI50): 3.73 µM; CC50 [13, 18]: > 100 µM; TGI ([13]; read-out: TGI): 81.9 µM; GI50 ([13]; read-out: pGI50 (converted)): 3.72 µM; CC50 [13, 19]: > 100 µM; TGI ([13]; read-out: pTGI (converted)): 81.3 µM; GI50 [14]: 1.95 µM; TGI [14]: 4.18 µM; CC50 [14]: 11.8 µM; growth at 1 µM (NCI/ADR-RES): 95%; growth at 1 µM [15]: 69%; growth at 1 µM (A498): 83%; LC50 (50% net cell kill) [16]: > 100 µM; GI50 ([16]; read-out: GI50): 4.28 µM; TGI ([16]; read-out: TGI): > 100 µM; GI50 ([16]; read-out: pGI50 (converted)): 4.27 µM; CC50 [16]: > 100 µM; TGI ([16]; read-out: pTGI (converted)): > 100 µM; growth at 1 µM (KM12): 93%; growth at 0.1 µM (EKVX): 93%; growth at 10 µM (SN12C): 52.4%; growth at 1 µM [17]: 96%
